UBC13 polyUb = UBC13 polyubiquitin chain formation inhibitors, primary screen, biochemical, TR-FRET, uHTS | inhibition, % at 20 µM | 330,000 tested, 0.47% active | Ubiquitin-conjugating enzyme E2 N (Homo sapiens), P61088 | AID 485273, 2010; in the data active = inhibition above about 45%, passing the limit was not always enough; inconclusive = no clear call, values can overlap the other calls
Rin1-Abl PPI inh = inhibitors of Rin1-Abl protein binding, primary screen, biochemical, TR-FRET. Tyrosine-protein kinase ABL1 (Homo sapiens) + Ras and Rab interactor 1 (Homo sapiens), …. inhibition, % at 7.35 µM. 360,000 tested, 0.4% active; in the data active = inhibition above about 5%, passing the limit was not always enough
RBBP9 inhibitor = human RBBP9 inhibitors, primary screen, biochemical, fluorescence polarization, FP-Rh probe, HTS. recombinant RBBP9. inhibition, % at 7.94 µM. 220,000 tested, 0.2% active;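 active = inhibition above the campaign mean of all tested compounds plus 3 SD, cut at about 14% in these data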
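Assay system: recombinant human RBBP9; Reagent: Serine-hydrolase probe FP-Rh, 375 nM pre-mixing; Doses: 7.94 µM single dose, 0.794% DMSO; Incubation: 30 min then 45 min, 25 °C; Detection: fluorescence polarization (mP), excitation 525 nm, emission 598 nm; Evaluation: percent inhibition from mP, scaled between DMSO and no-protein wells.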
ALR inh = inhibitors of human ALR sulfhydryl oxidase, primary screen, biochemical, H2O2 detection, HRP-luminol luminescence, single point | FAD-linked sulfhydryl oxidase ALR (Homo sapiens), P55789 | purified ALR, DTT oxidation | inhibition, % (concentration not given with the values) | 290,000 tested, 3.8% active;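 active = mean replicate inhibition above about 79%, with every replicate also reaching it, limit read from the data; inconclusive = only one of the two criteria met; inactive = mean below limit and not every replicate reaching it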
UBC9 SUMO inh = inhibitors of in vitro SUMOylation cascade, primary screen, biochemical, HTRF, uHTS; HTRF SUMOylation assay, SAE1/SAE2 + UBC9; 290,000 tested, 0.36% active; AID 2006, 2009; inhibition, % at 35 µM; SUMO-conjugating enzyme UBC9 (Homo sapiens), P63279; in the data active = inhibition above about 50%, passing the limit was not always enough; inconclusive = no clear call, values can overlap the other calls
PREPL inh = PREPL enzyme inhibitors, primary screen, biochemical, fluorescence polarization. 320,000 tested, 0.68% active. recombinant PREPL, fluorescence polarization activity-based probe. inhibition, % at 5.96 µM; in the data active = inhibition above about 43%
Target sequence (Q4J6C6 whole entry, looked up): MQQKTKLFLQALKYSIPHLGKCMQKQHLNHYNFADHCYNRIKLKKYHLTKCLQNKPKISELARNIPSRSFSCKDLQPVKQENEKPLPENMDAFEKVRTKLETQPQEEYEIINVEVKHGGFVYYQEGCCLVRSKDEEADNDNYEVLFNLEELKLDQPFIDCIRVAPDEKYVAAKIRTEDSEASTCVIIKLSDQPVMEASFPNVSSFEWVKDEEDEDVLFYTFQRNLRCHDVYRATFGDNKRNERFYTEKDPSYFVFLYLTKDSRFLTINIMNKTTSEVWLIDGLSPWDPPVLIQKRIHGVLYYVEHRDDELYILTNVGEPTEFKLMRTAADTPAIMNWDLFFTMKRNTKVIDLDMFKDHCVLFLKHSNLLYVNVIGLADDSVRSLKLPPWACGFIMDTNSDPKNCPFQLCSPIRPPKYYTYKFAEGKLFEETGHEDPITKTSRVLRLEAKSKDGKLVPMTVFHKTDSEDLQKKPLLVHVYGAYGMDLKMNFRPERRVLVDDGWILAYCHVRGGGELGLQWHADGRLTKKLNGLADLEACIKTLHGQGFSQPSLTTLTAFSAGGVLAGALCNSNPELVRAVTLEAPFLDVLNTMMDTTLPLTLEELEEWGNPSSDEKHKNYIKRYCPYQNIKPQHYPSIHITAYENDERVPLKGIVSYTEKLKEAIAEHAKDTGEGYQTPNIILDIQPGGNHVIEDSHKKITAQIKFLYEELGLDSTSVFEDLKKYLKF
A number is an active result; – = inactive; ? = inconclusive; · = no result shown. Sampled rows, rich in hits. Any-hit rate of the full collection: about 4.3%.

SMILES | UBC13 polyUb | Rin1-Abl PPI inh | RBBP9 inhibitor | ALR inh | UBC9 SUMO inh | PREPL inh
COc1cccc(/C=N/NC(=O)C(C)n2nc(C)c([N+](=O)[O-])c2C)c1O (centres undefined) | – | – | – | – | – | –
CCSc1nc(-c2ccccc2)c(C#N)c(=O)[nH]1 | – | – | – | – | – | –
CC(=O)Nc1ccc2c(c1)nc1n2CCSC1 | – | – | – | 99 | – | –
O=C(CSc1nc(NS(=O)(=O)c2ccccc2)cc(=O)[nH]1)Nc1ccc(Cl)cc1 | · | – | – | · | – | ·
O=C(O)c1c(C(=O)O)c(-c2ccc(Br)cc2)n2c1CSC2 | – | – | · | 98 | – | –
Cc1c(Nc2nc(-c3ccccc3)cs2)c(=O)n(-c2ccccc2)n1C | – | – | – | · | – | –
COc1ccc(-c2nc(CSCC(=O)NCCCN3CCCC3=O)c(C)o2)cc1OC | – | – | · | 98 | – | –
COCCNc1ncnc2c1ncn2[C@H]1CN(Cc2ccc(F)cc2)C[C@@H](CO)O1 | · | – | · | · | · | ·
COc1c(O)c(O)c2oc(-c3ccccc3)cc(=O)c2c1OC | – | – | – | – | – | –
CCCCCCCN1C(Nc2ccccc2)=NC[C@@H]1Cc1ccccc1 | – | – | · | – | – | –
CC(=O)Nc1ccc(S(=O)(=O)/N=C2/NC(=O)/C(=C\c3ccco3)S2)cc1 | – | – | – | 99 | – | –
O=C(Cn1ccc([N+](=O)[O-])n1)N1CCCCC1 | – | – | – | – | – | –
COCCN(CCOC)S(=O)(=O)c1ccc(C(=O)Nc2sc3c(c2C(N)=O)CCCCC3)cc1 | – | – | – | 91 | – | –
O=C(NNc1nc2c(F)cccc2s1)c1ccccc1 | – | – | – | – | – | –
CC(=O)Nc1ccc(N)cc1 | – | – | · | 89 | · | –
CCOc1cc(-c2cc(-c3ccc(C)o3)nc(N)c2C#N)ccc1O | – | – | – | 80 | – | –
CCN(CCNC(=O)c1ccc(CSc2nc3ccncc3[nH]2)cc1)c1ccccc1 | – | – | – | 98 | – | –
COc1ccccc1C(=O)Nc1ccc2c(c1)nc1n2CCSC1 | – | – | – | 99 | – | –
Cc1cccc(/C=N/Nc2cc(N3CCOCC3)nc(N3CCOCC3)n2)c1 | – | – | – | – | – | –
COc1ccc(S(=O)(=O)N2CCOC2CNC(=O)C(=O)NCCCN2CCOCC2)cc1OC (centres undefined) | – | – | · | · | – | –
S=C(NN=C(C1CC1)C1CC1)Nc1ccccc1 | – | – | – | 97.2 | – | –
CCOCCN1CCN(C2c3ccccc3CSc3ccccc32)CC1 (centres undefined) | – | – | · | – | · | –
COc1cc(-c2nc3ccccn3c2/N=C/c2cc(OC)c(O)cc2Cl)ccc1O | – | – | – | 94 | – | –
Brc1c(CSc2nc3ccccc3o2)nc2ncccn12 | – | – | – | 100 | – | –
COc1cc(OC)c2c(-c3ccccc3)cc(=O)oc2c1C(CCN1CCOCC1)c1ccc2c(c1)OCO2 (centres undefined) | · | – | · | · | · | ·
NC(=O)c1c(NC(=O)c2ccccc2Cl)sc2c1CCC2 | – | – | · | 91 | – | –
CCOc1ccccc1C1c2[nH]c3ccccc3c2C[C@H]2C(=O)N(C3CC3)CC(=O)N12 (some centres undefined) | – | – | · | – | – | –
O=c1c(-c2ccc(O)cc2)coc2c([C@@H]3O[C@H](CO)[C@@H](O)[C@H](O)[C@H]3O)c(O)ccc12 | – | – | · | 98.7 | · | –
CCN(CC)CCn1c2c(c(SCC(=O)Nc3ccc(F)c(F)c3)nc1=O)CCC2 | – | – | · | 92 | · | –

Compound activity (PubChem)
